Data on 4 compounds can be found in ChEMBL document CHEMBL5252510, “A Novel Potent Oral Series of VEGFR2 Inhibitors Abrogate Tumor Growth by Inhibiting Angiogenesis” (J Med Chem, 2016).

Assay [1] deals with Mus musculus. The assay can be described thus: Anti-angiogenesis activity in FVB mouse model assessed as inhibition of VEGF-induced tissue weight at 50 mg/kg, po qd treated for 4 to 6 hrs prior to chamber implantation and continuing for 4 days measured after 24 hrs post last dose. The format is functional, organism-based. As to conditions: time 5.0 day. A digest of the protocol:
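Chamber model in female FVB mice: VEGF (2 μg/mL) agar/heparin chambers s.c. in flank, oral dosing once daily starting 4-6 h before implantation and continuing 4 days; vascularized tissue harvested and weighed 24 h after final dose; 6 mice per group.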

A short description of assay [2]: Antitumor activity against rat BN472 cell implanted in Brown-Norway rat assessed as tumor growth inhibition by measuring T/C ratio at 30 mg/kg, po qd measured upto 14 days. The format is functional. The settings on record: time <= 14 day. In outline:
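Female Brown-Norway rats (160–180 g) received 3 mm³ BN472 tumor fragments in the mammary fat pad. Randomized at about 200 mm² tumor, 2–3 weeks after transplant, into groups of 7–8. Oral daily dosing in PEG300 vehicle for 14 days. Tumor growth curves were compared with vehicle. Experiment run twice.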

Assay [3] has as its target T1, Vascular endothelial growth factor receptor 2 (Homo sapiens, UniProt P35968). Put plainly: Inhibition of VEGF-induced human VEGFR2 autophosphorylation transfected in CHO cells measured after 2 hrs by chemiluminescence assay. It is filed as cell-based.
Assay [4] has as its target T1, Vascular endothelial growth factor receptor 2. The assay can be described thus: Inhibition of human recombinant GST-fused VEGFR2 kinase domain transphosphorylation expressed in baculovirus expression system using poly-Glu-Tyr (4:1) as substrate measured after 10 mins in presence of gamma-[33P]-ATP by scintillation counting analysis.
The species entered for assay [5] is Mus musculus. The assay can be described thus: Antiangiogenic activity in C57BL/6jNpa mouse harbouring mouse B16-BL6 cells assessed as reduction in K-trans level by measuring T/C ratio measured after 3 days by DCE-MRI assay. The settings on record: time 3 day. It is filed as functional. A digest of the protocol: (§1)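 C57BL/6JNpa mice bearing B16/BL6 cervical lymph-node metastases, at least 8 per group, anaesthetized and given contrast agent; DCE-MRI Ktrans and iAUEC (permeability) and Vp (plasma volume) measured before and again after daily treatment; change per mouse recorded, mean ± SEM, one-way ANOVA with Holm-Sidak comparisons versus vehicle.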

The species entered for assay [6] is Mus musculus. The assay can be described thus: Antiangiogenic activity in C57BL/6jNpa mouse harbouring mouse B16-BL6 cells assessed as reduction in tumor plasma volume measured after 3 days by DCE-MRI assay relative to control. The settings on record: time 3 day. More on the design: scale not given: the % may be the effect or the level left. The format is functional. In outline:
as §1

The subject of assay [7] is B16-BL6. The assay can be described thus: Antitumor activity against mouse B16-BL6 cells implanted in C57BL/6jNpa mouse assessed as primary tumor growth inhibition at 100 mg/kg, po qd administered started on day 7 post implantation measured after 21 days relative to control. It is filed as functional, organism-based. As to conditions: time 7-21 day. A digest of the protocol:
(§2)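 Female C57BL/6JNpa mice, 50000 B16/BL6 cells intradermally in both ear pinnae; primary tumor area (mm²) imaged days 7, 14, 21; randomized day 7 into groups of 5-6, oral dosing in PEG200 or PEG300 vehicle daily (or every 2 days) for 14 days; day 21 cervical lymph nodes weighed, metastasis lysates assayed for TIE-2 by ELISA; T/C ratios.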

Assay [8] deals with B16-BL6. The assay can be described thus: Antitumor activity against mouse B16-BL6 cells implanted in C57BL/6jNpa mouse assessed as metastatic tumor growth inhibition at 100 mg/kg, po qd administered started on day 7 post implantation measured after 21 days relative to control. The format is functional, organism-based. As to conditions: time 7-21 day. In outline: as §2
The test system of assay [9] is BaF3. The assay can be described thus: Antiproliferative activity against mouse BaF3 cells expressing Bcr-ABL assessed as cell growth inhibition measured after 72 hrs by Alamar Blue assay. As to conditions: BaF3, 72 h. A general note: Alamar Blue is a resazurin reagent that responds to reducing activity.
Assay [10] concerns BaF3. The assay can be described thus: Antiproliferative activity against mouse BaF3 cells expressing ERBB2 V659E mutant assessed as cell growth inhibition measured after 72 hrs by Alamar Blue assay. As to conditions: BaF3, 72 h.
Assay [11] has as its system BaF3. Put plainly: Antiproliferative activity against mouse BaF3 cells expressing Tel-FGFR3 assessed as cell growth inhibition measured after 72 hrs by Alamar Blue assay. As to conditions: BaF3, 72 h.
In assay [12] the test system is BaF3. Put plainly: Antiproliferative activity against mouse BaF3 cells expressing FLT3-ITD assessed as cell growth inhibition measured after 72 hrs by Alamar Blue assay. As to conditions: BaF3, 72 h.
Assay [13] has as its system BaF3. Put plainly: Antiproliferative activity against mouse BaF3 cells expressing Tel-IGF-1R assessed as cell growth inhibition measured after 72 hrs by Alamar Blue assay. The settings on record: BaF3, 72 h.
The test system of assay [14] is BaF3. The assay can be described thus: Antiproliferative activity against mouse BaF3 cells expressing KIT D816V mutant assessed as cell growth inhibition measured after 72 hrs by Alamar Blue assay. As to conditions: BaF3, 72 h.
Assay [15] deals with BaF3. Put plainly: Antiproliferative activity against mouse BaF3 cells expressing Trp-MET assessed as cell growth inhibition measured after 72 hrs by Alamar Blue assay. As to conditions: BaF3, 72 h.
Assay [16] concerns BaF3. Put plainly: Antiproliferative activity against mouse BaF3 cells expressing PTC3-RET assessed as cell growth inhibition measured after 72 hrs by Alamar Blue assay. The settings on record: BaF3, 72 h.
In assay [17] the test system is BaF3. The assay can be described thus: Antiproliferative activity against mouse BaF3 cells expressing Tel-PDGFRbeta assessed as cell growth inhibition measured after 72 hrs by Alamar Blue assay. The settings on record: BaF3, 72 h.
Assay [18] concerns BaF3. The assay can be described thus: Antiproliferative activity against mouse BaF3 cells assessed as cell growth inhibition measured after 72 hrs by Alamar Blue assay. The settings on record: BaF3, 72 h.
The subject of assay [19] is BaF3. The assay can be described thus: Antiproliferative activity against mouse BaF3 cells expressing NPM-ALK assessed as cell growth inhibition measured after 72 hrs by Alamar Blue assay. As to conditions: BaF3, 72 h.
Assay [20] deals with HUVEC. The assay can be described thus: Antiproliferative activity against VEGF-stimulated HUVEC cells assessed as cell growth inhibition measured after 24 hrs by BrdUrd incorporation based spectrophotometric analysis. As to conditions: Homo sapiens.
Assay [21] concerns HUVEC. Put plainly: Antiproliferative activity against bFGF-stimulated HUVEC cells assessed as cell growth inhibition measured after 24 hrs by BrdUrd incorporation based spectrophotometric analysis. As to conditions: Homo sapiens.
Assay [22] deals with B16-BL6. Put plainly: Antitumor activity against mouse B16-BL6 cells implanted in C57BL/6jNpa mouse assessed as primary tumor growth inhibition by measuring T/C ratio at 100 mg/kg, po qd administered started on day 7 post implantation measured after 21 days. The settings on record: time 7-21 day. The format is functional. In outline:
as §2

Assay [23] has as its system B16-BL6. The assay can be described thus: Antitumor activity against mouse B16-BL6 cells implanted in C57BL/6jNpa mouse assessed as metastatic tumor growth inhibition by measuring T/C ratio at 100 mg/kg, po qd administered started on day 7 post implantation measured after 21 days relative to control. It is filed as functional. The settings on record: time 7-21 day. A digest of the protocol:
as §2

Assay [24] is filed under the species Mus musculus. The assay can be described thus: Antiangiogenic activity in C57BL/6jNpa mouse harbouring mouse B16-BL6 cells assessed as reduction in K-trans level measured after 3 days by DCE-MRI assay relative to control. The format is functional. Further details: scale not given: the % may be the effect or the level left. The settings on record: time 3 day. In outline: as §1

For assay [25], the species on record is Mus musculus. Put plainly: Antiangiogenic activity in C57BL/6jNpa mouse harbouring mouse B16-BL6 cells assessed as reduction in iAUEC level measured after 3 days by DCE-MRI assay relative to control. It is filed as functional. As to conditions: time 3 day. More on the design: scale not given: the % may be the effect or the level left. A digest of the protocol:
as §1

The species entered for assay [26] is Mus musculus. The assay can be described thus: Antiangiogenic activity in C57BL/6jNpa mouse harbouring mouse B16-BL6 cells assessed as reduction in iAUEC level by measuring T/C ratio measured after 3 days by DCE-MRI assay. The format is functional. The settings on record: time 3 day. A digest of the protocol: as §1
For assay [27], the species on record is Mus musculus. The assay can be described thus: Antiangiogenic activity in C57BL/6jNpa mouse harbouring mouse B16-BL6 cells assessed as reduction in tumor plasma volume by measuring T/C ratio measured after 3 days by DCE-MRI assay. The format is functional. The settings on record: time 3 day. In outline:
as §1

Assay [28] has as its system BN472 cell. Put plainly: Antitumor activity against rat BN472 cell implanted in Brown-Norway rat assessed as reduction in perfused blood vessels at 100 mg/kg, po qd measured upto 14 days by Hoechst staining based microscopic analysis. As to conditions: time <= 14.0 day. It is filed as functional, organism-based. In outline:
(§3)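 BN472-bearing Brown-Norway rats dosed orally; Hoechst dye i.v. shortly before sacrifice to mark perfused vessels; tumors cryosectioned at 10 micron, blocked in 10 % goat serum/0.1 % Triton X-100, stained with rabbit anti-Ki67 (1:200) or anti-caspase 3 (1:10) and fluorescent secondary antibodies; fluorescence microscopy.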

Assay [29] deals with BN472 cell. Put plainly: Antitumor activity against rat BN472 cell implanted in Brown-Norway rat assessed as reduction in perfused blood vessels at 100 mg/kg, po qd measured upto 14 days by Ki67 staining based microscopic analysis. The format is functional, organism-based. As to conditions: time <= 14.0 day, in the assay text read “Hoechst dye staining” for “Ki67 staining”. A digest of the protocol: as §3

For assay [30], the system named is BN472 cell. The assay can be described thus: Induction of apoptosis in rat BN472 cell implanted in Brown-Norway rat assessed as effect on caspase 3 level at 100 mg/kg, po qd measured upto 14 days by microscopic analysis. It is filed as functional, organism-based. The settings on record: time <= 14.0 day. A digest of the protocol:
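BN472 fragments were grown in mammary fat pads of female Brown-Norway rats and dosed orally for 14 days. Hoechst dye was given i.v. 2 min before sacrifice. Excised tumors were cut as 10 micron frozen sections, blocked with 10 % normal goat serum/0.1 % Triton X-100 and stained with rabbit anti-rat caspase 3 (1:10), then a TRITC or FITC secondary. Read by fluorescence microscopy.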

Activity calls are given as the source filed them. The calls are words filed in the database; no cut-off is given here.

Regarding `COc1cc2/c(=N/c3ccc(Br)cc3F)nc[nH]c2cc1OCC1CCN(C)CC1` [VANDETANIB], in the assay on Mus musculus [1], the result was Active. In addition, the T/C in assay [2] came to 0.35.

The term IC50 denotes the midpoint of a concentration-inhibition curve. `CCN1CCN(Cc2ccc(NC(=O)Nc3ccc(Oc4cc(NC)ncn4)cc3)cc2C(F)(F)F)CC1` [AST-487]: the IC50 in assay [3] turned out to be 0.23 µM; in assay [4], 0.003 µM.

Consider `Cc1[nH]c(/C=C2\C(=O)Nc3ccccc32)c(C)c1CCC(=O)O`, for which the outcome with Mus musculus [1] was Active.

Consider `Clc1ccc(Nc2nnc(Cc3ccncc3)c3ccccc23)cc1.O=C(O)CCC(=O)O`, for which the T/C in the assay filed under Mus musculus [5] was 0.49; in the assay on B16-BL6 [22], 0.44; with B16-BL6 [23] it was 0.34; in the assay listed under Mus musculus [26] it was 0.61; in the assay filed under Mus musculus [27], 0.67. Also, the figures for the Activity in the assay filed under Mus musculus [6], in the assay filed under Mus musculus [24] and in the assay listed under Mus musculus [25] were 33%, 51% and 33%, respectively. Moreover, the outcome in the assay with B16-BL6 [7], in the assay on B16-BL6 [8], in the assay with BN472 cell [28], in the assay on BN472 cell [29] and in the assay with BN472 cell [30] was Active. For the same compound, the IC50 in the assay on BaF3 [9], with BaF3 [10], with BaF3 [11], with BaF3 [12], in the assay with BaF3 [13] and in the assay with BaF3 [14] was above 10 µM each time. The IC50 in the assay on BaF3 [15] is above 10 µM; with BaF3 [16] it was above 10 µM; with BaF3 [17], 0.076 µM; with BaF3 [18] it was above 10 µM; with BaF3 [19], above 10 µM; with HUVEC [20], 0.0071 µM. Besides, in the assay on HUVEC [21], the IC50 is above 3 µM.
